The record followed here is ChEMBL document CHEMBL3785023, “Development and Pharmacological Characterization of Selective Blockers of 2-Arachidonoyl Glycerol Degradation with Efficacy in Rodent Models of Multiple Sclerosis and Pain” (J Med Chem, 2016).

The source made the active and inactive calls.

The subject of data set [1] is Heart. The experiment in a line: Cardiotoxicity in Langendorff-perfused Sprague-Dawley rat heart assessed as time duration of cardiac cycle length at 0.1 uM by ECG analysis (reference value: 238.38 +/- 9.23 milliseconds). Format: toxicity, tissue-based.
Data set [2] has as its system Heart. The experiment in a line: Cardiotoxicity in Langendorff-perfused Sprague-Dawley rat heart assessed as atrioventricular conduction time at 0.001 uM by ECG analysis (reference value: 45.62 +/- 4.49 milliseconds). It counts as toxicity, tissue-based.
Data set [3] relates to Heart. The data set is described as follows: Cardiotoxicity in Langendorff-perfused Sprague-Dawley rat heart assessed as corrected time duration of action potential at 0.01 uM by ECG analysis (reference value: 155.26 +/- 2.96 milliseconds). Format: toxicity, tissue-based.
Data set [4] deals with Heart. The experiment in a line: Cardiotoxicity in Langendorff-perfused Sprague-Dawley rat heart assessed as coronary perfusion pressure at 1 uM (reference value: 57.45 +/- 2.58 mmHg). Format: toxicity, tissue-based.
For data set [5], the system named is Heart. The data set is described as follows: Cardiotoxicity in Langendorff-perfused Sprague-Dawley rat heart assessed as corrected time duration of action potential at 1 uM by ECG analysis (reference value: 155.26 +/- 2.96 milliseconds). It counts as toxicity, tissue-based.
In data set [6] the test system is Heart. The experiment in a line: Cardiotoxicity in Langendorff-perfused Sprague-Dawley rat heart assessed as corrected time duration of action potential at 0.1 uM by ECG analysis (reference value: 155.26 +/- 2.96 milliseconds). It counts as toxicity, tissue-based.
In data set [7] the test system is Salmonella typhimurium. The experiment in a line: Mutagenicity in Salmonella typhimurium TA98 assessed as increase in number of colonies at 1 uM by Ames test. Format: toxicity, organism-based. Particulars: salmonella enterica subsp. enterica serovar typhimurium. A general note: The Ames test uses bacterial strains that need an amino acid and regain growth without it when mutated back.

The subject of data set [8] is Heart. The experiment in a line: Cardiotoxicity in Langendorff-perfused Sprague-Dawley rat heart assessed as time duration of action potential at 0.001 uM by ECG analysis (reference value: 75.65 +/- 0.87 milliseconds). Format: toxicity, tissue-based.
Data set [9] relates to Heart. The data set is described as follows: Cardiotoxicity in Langendorff-perfused Sprague-Dawley rat heart assessed as time duration of cardiac cycle length at 1 uM by ECG analysis (reference value: 238.38 +/- 9.23 milliseconds). Format: toxicity, tissue-based.
For data set [10], the system named is Heart. The data set is described as follows: Cardiotoxicity in Langendorff-perfused Sprague-Dawley rat heart assessed as intraventricular conduction time at 1 uM by ECG analysis (reference value: 14.26 +/- 0.71 milliseconds). Format: toxicity, tissue-based, Cardiac ventricle.
The subject of data set [11] is Heart. The data set is described as follows: Cardiotoxicity in Langendorff-perfused Sprague-Dawley rat heart assessed as intraventricular conduction time at 0.001 uM by ECG analysis (reference value: 14.26 +/- 0.71 milliseconds). It counts as toxicity, tissue-based, Cardiac ventricle.
The subject of data set [12] is Salmonella typhimurium. The data set is described as follows: Mutagenicity in Salmonella typhimurium TA98 assessed as increase in number of colonies up to >200 uM by Ames test in presence of S9 fraction. Format: toxicity, organism-based. Particulars: salmonella enterica subsp. enterica serovar typhimurium.
Data set [13] has as its system Heart. The data set is described as follows: Cardiotoxicity in Langendorff-perfused Sprague-Dawley rat heart assessed as time duration of action potential at 0.01 uM by ECG analysis (reference value: 75.65 +/- 0.87 milliseconds). Format: toxicity, tissue-based.
Data set [14] in a line: Selectivity ratio of IC50 for human recombinant C-terminal His-tagged FAAH expressed in sf21 cells to IC50 for recombinant C-terminal His6-tagged human MAGL expressed in Escherichia coli. Summed up: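 Ratio of IC50 values from two radiometric assays, each read by scintillation counting of the aqueous phase after CHCl3/MeOH 1:1 extraction. MGL assay: 10,000xg cytosolic fraction of human recombinant MGL (0.05 µg/sample), 50 mM Tris-HCl pH 7.0, 37 °C, 20 min, 2-arachidonoyl-[3H]-glycerol. FAAH assay: human recombinant FAAH (2 µg/sample), pH 9.5, 37 °C, 30 min, [14C]-anandamide. Means of three experiments.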

Data set [15] concerns Mus musculus. The experiment in a line: Analgesic activity in po dosed CD-1 mouse model of oxaliplatin-induced neuropathic pain assessed as reversal of lowering of threshold to cold stimuli administered on day 14 after oxaliplatin addition by cold plate test. It counts as functional, organism-based.
Data set [16] has as its system Mus musculus. The data set is described as follows: Reduction of IBA1 positive cells in white matter anterior fasciculus of experimental autoimmune encephalomyelitis C57BL/6J mouse spinal cord at 3 mg/kg, ip administered post CB2 antagonist/inverse agonist AM630 addition by immunofluorescence assay. It counts as functional, organism-based. The essentials: (§1)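 MOG35-55-immunized female C57BL/6J mice were given 3 mg/kg i.p. daily. AM251 or AM630, each at 1 mg/kg, was given 10 min before each dose. Iba1 immunofluorescence with DAPI was done on spinal cord white matter (anterior fasciculus). Positive cells were counted per optic field. One-way ANOVA with Bonferroni test.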

In data set [17] the test system is Mus musculus. The experiment in a line: Reduction of disease index score in myelin oligodendrocyte glycoprotein (35 to 55)-induced C57BL/6J mouse experimental autoimmune encephalomyelitis model of multiple sclerosis at 3 mg/kg, ip administered post CB2 antagonist/inverse agonist AM630 addition dosed on day 6 postimmunization up to 21 day postimmunization measured from day 12 postimmunization. Format: functional, organism-based. Summed up: (§2)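 Female C57BL/6J mice immunized with MOG35-55 were randomly assigned to groups. They received 3 mg/kg i.p. daily from 6 days post-immunization up to 21±1 d.p.i. AM251 or AM630, 1 mg/kg i.p., was given 10 min before each dose for 14 days. Clinical score was recorded daily and as cumulative score, reported as mean ± SEM. Group sizes were 4–9 mice.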

The subject of data set [18] is Mus musculus. The experiment in a line: Antinociceptive activity in CD-1 mouse assessed as inhibition of formalin-induced early phase pain response at 0.1 to 0.3 mg/kg, ip dosed 10 mins before formalin injection measured every 5 mins for 60 mins in presence of CB1 antagonist/inverse agonist AM251. It counts as functional, organism-based. Summed up: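 Male CD-1 mice, n = 6 per group, injected with formalin (1.25% in saline, 30 μL) into the dorsal hind paw. Inhibitor (0.1 or 0.3 mg/kg i.p. in 0.5% DMSO/saline) given 10 min before formalin. Where used, AM251 or AM630 (1 mg/kg i.p.) given 10 min before the inhibitor. Time spent lifting, licking, shaking or flinching the injected paw recorded every 5 min over 60 min.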

The test system of data set [19] is Mus musculus. The data set is described as follows: Reduction of IBA1 positive cells in white matter anterior fasciculus of experimental autoimmune encephalomyelitis C57BL/6J mouse spinal cord at 3 mg/kg, ip administered post CB1 antagonist/inverse agonist AM251 addition by immunofluorescence assay. Format: functional, organism-based. The essentials:
as §1

The subject of data set [20] is Mus musculus. The experiment in a line: Reduction of disease index score in myelin oligodendrocyte glycoprotein (35 to 55)-induced C57BL/6J mouse experimental autoimmune encephalomyelitis model of multiple sclerosis at 3 mg/kg, ip dosed on day 6 postimmunization up to 21 day postimmunization measured from day 8 postimmunization. Format: functional, organism-based. The essentials: as §2

Data set [21] concerns Mus musculus. The data set is described as follows: Change in cumulative score in myelin oligodendrocyte glycoprotein (35 to 55)-induced C57BL/6J mouse experimental autoimmune encephalomyelitis model of multiple sclerosis at 3 mg/kg, ip dosed on day 6 postimmunization up to 21 day postimmunization measured from day 8 postimmunization. Format: functional, organism-based. Summed up: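 Female C57BL/6J mice immunized with MOG35-55 peptide. Given 3 mg/kg i.p. daily from day 6 post-immunization to the acute stage (21 ± 1 d.p.i.). Clinical score recorded daily and as a cumulative score; n = 7–9 per group.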

For data set [22], the target named is Acyl-protein thioesterase 1/2 (Rattus norvegicus) (UniProt P70470+Q9QYL8). The data set is described as follows: Inhibition of LYPLA1/2 in rat brain membranes at 500 to 1000 nM preincubated for 20 mins followed by fluorophosphonate-rhodamine addition measured after 30 mins by competitive affinity based proteomic profiling assay. It counts as cell membranes. The note with it: Membrane. Summed up: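 Rat brain membranes (1 mg/mL) preincubated with 1–1000 nM inhibitor or DMSO for 20 min at 37 °C. FP-rhodamine then added and incubated a further 30 min at 37 °C. Samples run on SDS-PAGE and serine hydrolase bands quantified by in-gel fluorescence.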
Chain of Acyl-protein thioesterase 1/2 (Rattus norvegicus) (P70470 whole entry, looked up): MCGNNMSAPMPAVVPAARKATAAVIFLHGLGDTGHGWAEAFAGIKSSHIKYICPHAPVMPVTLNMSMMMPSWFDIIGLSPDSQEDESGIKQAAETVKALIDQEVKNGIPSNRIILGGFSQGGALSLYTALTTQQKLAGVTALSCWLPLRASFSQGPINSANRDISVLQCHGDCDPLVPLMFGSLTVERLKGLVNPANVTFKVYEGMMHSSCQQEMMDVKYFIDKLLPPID
Chain of Acyl-protein thioesterase 1/2 (Rattus norvegicus) (Q9QYL8 whole entry, looked up): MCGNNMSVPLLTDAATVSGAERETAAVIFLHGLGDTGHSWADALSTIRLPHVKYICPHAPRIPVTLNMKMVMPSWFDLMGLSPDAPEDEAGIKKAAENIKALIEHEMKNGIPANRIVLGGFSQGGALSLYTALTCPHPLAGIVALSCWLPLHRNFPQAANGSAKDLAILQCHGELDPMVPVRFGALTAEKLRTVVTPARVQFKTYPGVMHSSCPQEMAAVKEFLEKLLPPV

As for `O=C1[C@H](c2ccc(F)cc2)[C@@H](c2ccc3c(c2)OCO3)N1C1CCN(C(=O)n2cncn2)CC1` (racemic) [listing 1 of 2 here], the Time came out at 238.15 ms in the data set on Heart [1]; 46.03 ms with Heart [2]; 156.3 ms in the data set with Heart [3]; 156.78 ms with Heart [5]; 154.6 ms in the data set with Heart [6]; 76.38 ms in the data set on Heart [8]. Besides, the Time in the data set on Heart [9] was found to be 235.48 ms; in the data set with Heart [10], 13.75 ms; in the data set on Heart [11], 14.02 ms; with Heart [13], 76.17 ms. The Activity with Heart [4] is given as 75.19 mmHg; with Salmonella typhimurium [7], “Non-toxic”; in the data set with Salmonella typhimurium [12], “Non-toxic”.

Take `O=C1[C@H](c2ccc(F)cc2)[C@@H](c2ccc3c(c2)OCO3)N1C1CCN(C(=O)n2cncn2)CC1` (racemic) [listing 2 of 2 here]: the Ratio IC50 in data set [14] turned out to be 389. Besides, the Activity entry in the data set on Mus musculus [15] was “Dose-dependent effect”. Further, the result in the data set on Mus musculus [16], with Mus musculus [17] and with Mus musculus [19] was inactive. The inhibition entry in the data set on Mus musculus [18] is “inactive”. Further, the outcome in the data set with Mus musculus [20] and with Mus musculus [21] was Active. Also, in [22], the inhibition entry was “Active”.
